Reference: ChEMBL document CHEMBL1147734, “Synthesis, chiral resolution, and enantiopharmacology of a potent 2,3-benzodiazepine derivative as noncompetitive AMPA receptor antagonist” (J Med Chem, 2006)
Activity calls are given as the source filed them. No cut-off for these calls is given here.

Assays:
Glutamate NMDA receptor = test: Displacement of [3H]glycine from Gly/NMDA receptor in rat cerebral cortex synaptic membranes; assay type: cell membranes, Membrane
Method in brief: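 Rat cortical synaptic membranes with 8 nM [3H]glycine as ligand, following an earlier published method.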

[1] = target: Glutamate receptor ionotropic, AMPA (Rattus norvegicus) (UniProt P19491+P19492+P19493+P19490); test: Inhibition of kainate induced [45Ca]2+ uptake in rat cerebellar granule cells expressing AMPA receptor at 32 uM; assay type: functional
Method in brief: (§1)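 Primary rat cerebellar granule neurons preincubated 30 min with compound in BSS (HEPES, pH 7.3). Then exposed at room temperature for 10 min to 100 µM kainate with 10 µM glycine, 0.5 mM DTT and 0.5 µCi 45Ca2+. Washed in ice-cold BSS containing 5 mM EGTA, lysed in Triton X-100, radioactivity counted.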

[2] = target: T1, Glutamate receptor ionotropic, AMPA (Rattus norvegicus, UniProt P19490+P19491+P19492+P19493); test: Displacement of [3H]CP-526427 from non competitive […] or benzodiazepine binding site of AMPA receptor from rat forebrain
Method in brief: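 Adult male Sprague-Dawley rat forebrain membranes (P2 fraction, lysed in Tris acetate) diluted to 0.5 mg protein/mL in 50 mM Tris-HCl pH 7.4. Compound dilution series plus 3 nM [3H]CP-526,427, incubated 20 min at 30 °C, then filtered and counted by scintillation. Nonspecific binding taken with 10 µM unlabeled CP-526,427 or CP-465,022.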

Mus musculus [3] = organism: Mus musculus; test: Ratio of TD50 over ED50 (clonic phase of audiogenic seizures) in DBA/2 mice; assay type: functional
Method in brief: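 Protective index: rotarod TD50 divided by clonic-phase audiogenic ED50, both from ip-dosed DBA/2 mice fitted by Litchfield-Wilcoxon.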

Mus musculus [4] = test: Effect on tonic phase of audiogenic seizures in DBA/2 mice after 30 min at 3.3-200 umol/kg, ip; assay type: functional; conditions: DBA/2, ip, 0.5 h
Method in brief: (§2)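 DBA/2 mice, 8-12 g, 22-25 days old, either sex, 10 per group. Dosed ip, vehicle or 3.3-200 µmol/kg, then sound stimulus 30 min later; latency and incidence of each seizure phase scored. ED50 by Litchfield-Wilcoxon, 95% confidence limits, at least 32 animals per value.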

[5] = target: T1, Glutamate receptor ionotropic, AMPA; test: Displacement of [3H]AMPA from AMPA receptor in rat cerebral cortex synaptic membranes; assay type: cell membranes, Membrane
Method in brief: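 Rat cerebral cortex synaptic membranes with 5 nM [3H]AMPA, following an earlier published method.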

[6] = target: T1, Glutamate receptor ionotropic, AMPA; test: Inhibition of kainate induced [45Ca]2+ uptake in rat cerebellar granule cells expressing AMPA receptor; assay type: functional; method in brief: as §1
[7] = target: Glutamate NMDA receptor (Rattus norvegicus) (UniProt P35439+Q00959+Q00960+Q00961+Q62645+Q8VHN2+Q9R1M7); test: Displacement of [3H](+)-MK-801 from rat cortical NMDA ion channel complex at 100 uM; assay type: protein-complex assay
Method in brief: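 Rat cortical membranes washed in 5 mM Tris-HCl pH 7.4 with 0.08% Triton X-100, then pelleted and resuspended through four more cycles. Incubated 120 min at room temperature with 2.5 nM [3H]-(+)-MK-801, glutamic acid and glycine, with or without compound. Bound ligand separated on polyethylenimine-soaked GF/C filters. Nonspecific binding defined with phencyclidine.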

Mus musculus [8] = organism: Mus musculus; test: Effect on locomotor activity assessed by rotarod test in DBA/2 mice; assay type: functional
Method in brief: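 Rotarod locomotor deficit in DBA/2 mice after ip dosing across 3.3-200 µmol/kg. TD50 by Litchfield-Wilcoxon with 95% confidence limits, at least 32 animals per value.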

Mus musculus [9] = test: Effect on clonic phase of audiogenic seizures in DBA/2 mice after 30 min at 3.3-200 umol/kg, ip; assay type: functional; conditions: DBA/2, ip, 0.5 h; method in brief: as §2

Row | IC50 (Glutamate NMDA receptor) [µM] | inhibition [1] | IC50 [2] [µM] | IC50 [5] [µM] | IC50 [6] [µM] | inhibition [7] [%] | SMILES | Ratio TD50/ED50 (Mus musculus [3]) | ED50 (Mus musculus [4]) [µmol/kg] | TD50 (Mus musculus [8]) [µM/kg] | ED50 (Mus musculus [9]) [µmol/kg]
1 | > 100 | 94% | > 10 | > 100 | 12 | 33 | CC1C(=O)NN=C(c2ccc(N)cc2)c2cc3c(cc21)OCO3 (racemic) | 2.4 | 8.3 | 48.5 | 20.2
2 | – | – | 3.27 | – | 6 | – | C[C@@H]1C(=O)NN=C(c2ccc(N)cc2)c2cc3c(cc21)OCO3 | 3.1 | 1.74 | 34.2 | 11
3 | – | inactive | > 10 | – | – | – | C[C@H]1C(=O)NN=C(c2ccc(N)cc2)c2cc3c(cc21)OCO3 | >1.1 | 7.36 | >100 | 88.4
